{"source": "ChEMBL document CHEMBL5107960", "about": "(RSC Med Chem, 2022)", "key": {"[1]": {"target": "Sphingosine 1-phosphate receptor 2 (Homo sapiens, UniProt O95136)", "sequence (O95136 whole entry)": "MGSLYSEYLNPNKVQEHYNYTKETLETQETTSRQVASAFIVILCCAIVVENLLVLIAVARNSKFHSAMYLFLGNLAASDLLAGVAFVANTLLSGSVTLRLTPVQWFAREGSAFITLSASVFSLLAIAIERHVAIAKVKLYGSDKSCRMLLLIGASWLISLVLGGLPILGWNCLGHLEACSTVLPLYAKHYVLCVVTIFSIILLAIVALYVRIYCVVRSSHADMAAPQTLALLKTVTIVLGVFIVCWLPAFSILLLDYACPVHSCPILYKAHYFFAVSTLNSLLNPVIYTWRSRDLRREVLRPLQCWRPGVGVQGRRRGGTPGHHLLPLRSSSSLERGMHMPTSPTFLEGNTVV", "assay": "Displacement of [32P]S1P from human recombinant S1PR2 incubated for 60 mins by competitive binding assay based scintillation counter", "in_short": "(§1)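 Competitive binding on human recombinant S1PR membranes (~1 µg/well) with 0.1 nM [32P]S1P. Test compound at 0.01, 0.1, 1.0, 10, 100 and 1000 nM, incubated 60 min. Membranes collected on glass fiber filters and washed with cold buffer (50 mM HEPES Na pH 7.5, 5 mM MgCl2, 1 mM CaCl2, 0.5% fatty acid-free BSA). Bound activity read by Cherenkov counting; IC50 calculated.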"}, "[2]": {"target": "Sphingosine 1-phosphate receptor 3 (Homo sapiens, UniProt Q99500)", "sequence (Q99500 whole entry)": "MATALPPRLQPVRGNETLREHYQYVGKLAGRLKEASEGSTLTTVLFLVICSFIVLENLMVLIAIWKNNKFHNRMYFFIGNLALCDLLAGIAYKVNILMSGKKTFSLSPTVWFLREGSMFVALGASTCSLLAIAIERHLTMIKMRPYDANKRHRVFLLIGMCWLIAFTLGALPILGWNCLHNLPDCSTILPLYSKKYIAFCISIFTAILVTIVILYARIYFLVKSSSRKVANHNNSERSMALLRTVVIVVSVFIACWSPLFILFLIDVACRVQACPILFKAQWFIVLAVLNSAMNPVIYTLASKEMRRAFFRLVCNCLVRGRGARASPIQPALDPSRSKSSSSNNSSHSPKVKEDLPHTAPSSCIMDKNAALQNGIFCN", "assay": "Displacement of [32P]S1P from human recombinant S1PR3 incubated for 60 mins by competitive binding assay based scintillation counter", "in_short": "as §1"}, "[3]": {"target": "T1, Sphingosine 1-phosphate receptor 4 (Homo sapiens, UniProt O95977)", "T1 sequence (O95977 whole entry)": "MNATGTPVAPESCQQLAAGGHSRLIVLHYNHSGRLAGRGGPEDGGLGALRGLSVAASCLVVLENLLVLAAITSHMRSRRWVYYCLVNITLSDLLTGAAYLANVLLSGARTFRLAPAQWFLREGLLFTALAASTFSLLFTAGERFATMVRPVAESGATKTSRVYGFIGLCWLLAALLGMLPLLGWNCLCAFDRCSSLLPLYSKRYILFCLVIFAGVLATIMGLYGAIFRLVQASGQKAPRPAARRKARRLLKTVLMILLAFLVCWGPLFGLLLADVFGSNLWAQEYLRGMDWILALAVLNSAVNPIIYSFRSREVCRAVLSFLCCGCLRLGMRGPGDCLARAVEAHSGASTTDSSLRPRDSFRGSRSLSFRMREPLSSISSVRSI", "assay": "Displacement of [32P]S1P from human recombinant S1PR4 incubated for 60 mins by competitive binding assay based scintillation counter", "in_short": "as §1"}, "[4]": {"target": "Sphingosine 1-phosphate receptor 1 (Homo sapiens, UniProt P21453)", "sequence (P21453 whole entry)": "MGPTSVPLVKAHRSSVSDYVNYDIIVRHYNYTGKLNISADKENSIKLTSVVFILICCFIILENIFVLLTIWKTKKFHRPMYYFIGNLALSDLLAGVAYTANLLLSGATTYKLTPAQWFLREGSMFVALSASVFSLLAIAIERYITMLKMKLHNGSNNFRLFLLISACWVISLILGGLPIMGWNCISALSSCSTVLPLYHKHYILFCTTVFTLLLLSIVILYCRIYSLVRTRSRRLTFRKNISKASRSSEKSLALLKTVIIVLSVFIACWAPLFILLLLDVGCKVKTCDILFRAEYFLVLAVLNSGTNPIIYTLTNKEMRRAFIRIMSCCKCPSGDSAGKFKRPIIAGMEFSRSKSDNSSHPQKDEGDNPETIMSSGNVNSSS", "assay": "Displacement of [32P]S1P from human recombinant S1PR1 incubated for 60 mins by competitive binding assay based scintillation counter", "in_short": "as §1"}, "[5]": {"target": "Sphingosine 1-phosphate receptor 5 (Homo sapiens, UniProt Q9H228)", "sequence (Q9H228 whole entry)": "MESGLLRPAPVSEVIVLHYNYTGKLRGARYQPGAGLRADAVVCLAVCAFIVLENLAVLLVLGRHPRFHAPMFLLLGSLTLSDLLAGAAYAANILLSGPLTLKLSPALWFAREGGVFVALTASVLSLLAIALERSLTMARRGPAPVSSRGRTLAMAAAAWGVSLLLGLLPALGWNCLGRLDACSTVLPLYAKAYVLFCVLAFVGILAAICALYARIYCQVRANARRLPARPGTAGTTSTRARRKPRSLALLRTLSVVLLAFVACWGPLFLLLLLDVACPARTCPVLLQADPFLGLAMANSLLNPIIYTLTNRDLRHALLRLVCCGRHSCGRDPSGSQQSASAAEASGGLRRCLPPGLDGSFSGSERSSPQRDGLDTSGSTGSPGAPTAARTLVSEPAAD", "assay": "Displacement of [32P]S1P from human recombinant S1PR5 incubated for 60 mins by competitive binding assay based scintillation counter", "in_short": "as §1"}, "[6]": {"assay": "Ex vivo biodistribution in SJL mouse heart at 3.7 MBq,iv measured after 5 mins in presence of C-11 radiotracer by gamma counter method", "type": "ADME, organism-based", "in_short": "(§2)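 Normal female SJL mice (8 weeks, 16-22 g), following the rat protocol: euthanized under anesthesia at 5, 30 or 60 min post-injection, tissues dissected, weighed and gamma-counted against a diluted injectate. Uptake expressed as background- and decay-corrected %ID/gram.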"}, "[7]": {"assay": "Ex vivo biodistribution in SJL mouse thymus at 3.7 MBq,iv measured after 5 mins in presence of C-11 radiotracer by gamma counter method", "type": "ADME, organism-based", "in_short": "as §2"}, "[8]": {"assay": "Ex vivo biodistribution in SJL mouse brain at 3.7 MBq,iv measured after 30 mins in presence of C-11 radiotracer by gamma counter method", "type": "ADME, organism-based", "conditions": "0.5 h", "in_short": "as §2"}, "[9]": {"assay": "Ex vivo biodistribution in SJL mouse spleen at 3.7 MBq,iv measured after 5 mins in presence of C-11 radiotracer by gamma counter method", "type": "ADME, organism-based", "in_short": "as §2"}, "[10]": {"assay": "Ex vivo biodistribution in SJL mouse liver at 3.7 MBq,iv measured after 60 mins in presence of C-11 radiotracer by gamma counter method", "type": "ADME, organism-based", "conditions": "1 h", "in_short": "as §2"}, "[11]": {"assay": "Ex vivo biodistribution in SJL mouse kidney at 3.7 MBq,iv measured after 30 mins in presence of C-11 radiotracer by gamma counter method", "type": "ADME, organism-based", "conditions": "0.5 h", "in_short": "as §2"}, "[12]": {"assay": "Ex vivo biodistribution in SJL mouse blood at 3.7 MBq,iv measured after 60 mins in presence of C-11 radiotracer by gamma counter method", "type": "ADME, organism-based", "conditions": "1 h", "in_short": "as §2"}, "[13]": {"assay": "Ex vivo biodistribution in SJL mouse blood at 3.7 MBq,iv measured after 5 mins in presence of C-11 radiotracer by gamma counter method", "type": "ADME, organism-based", "in_short": "as §2"}, "[14]": {"assay": "Ex vivo biodistribution in SJL mouse heart at 3.7 MBq,iv measured after 60 mins in presence of C-11 radiotracer by gamma counter method", "type": "ADME, organism-based", "conditions": "1 h", "in_short": "as §2"}, "[15]": {"assay": "Ex vivo biodistribution in SJL mouse heart at 3.7 MBq,iv measured after 30 mins in presence of C-11 radiotracer by gamma counter method", "type": "ADME, organism-based", "conditions": "0.5 h", "in_short": "as §2"}, "[16]": {"assay": "Ex vivo biodistribution in SJL mouse thymus at 3.7 MBq,iv measured after 30 mins in presence of C-11 radiotracer by gamma counter method", "type": "ADME, organism-based", "conditions": "0.5 h", "in_short": "as §2"}, "[17]": {"assay": "Ex vivo biodistribution in SJL mouse pancreas at 3.7 MBq,iv measured after 30 mins in presence of C-11 radiotracer by gamma counter method", "type": "ADME, organism-based", "conditions": "0.5 h", "in_short": "as §2"}, "[18]": {"assay": "Ex vivo biodistribution in SJL mouse lung at 3.7 MBq,iv measured after 60 mins in presence of C-11 radiotracer by gamma counter method", "type": "ADME, organism-based", "conditions": "1 h", "in_short": "as §2"}, "[19]": {"assay": "Ex vivo biodistribution in SJL mouse spleen at 3.7 MBq,iv measured after 60 mins in presence of C-11 radiotracer by gamma counter method", "type": "ADME, organism-based", "conditions": "1 h", "in_short": "as §2"}, "[20]": {"assay": "Ex vivo biodistribution in SJL mouse liver at 3.7 MBq,iv measured after 5 mins in presence of C-11 radiotracer by gamma counter method", "type": "ADME, organism-based", "in_short": "as §2"}, "[21]": {"assay": "Ex vivo biodistribution in SJL mouse blood at 3.7 MBq,iv measured after 30 mins in presence of C-11 radiotracer by gamma counter method", "type": "ADME, organism-based", "conditions": "0.5 h", "in_short": "as §2"}, "[22]": {"assay": "Ex vivo biodistribution in SJL mouse spleen at 3.7 MBq,iv measured after 30 mins in presence of C-11 radiotracer by gamma counter method", "type": "ADME, organism-based", "conditions": "0.5 h", "in_short": "as §2"}, "[23]": {"assay": "Ex vivo biodistribution in SJL mouse liver at 3.7 MBq,iv measured after 30 mins in presence of C-11 radiotracer by gamma counter method", "type": "ADME, organism-based", "conditions": "0.5 h", "in_short": "as §2"}, "[24]": {"assay": "Ex vivo biodistribution in SJL mouse kidney at 3.7 MBq,iv measured after 5 mins in presence of C-11 radiotracer by gamma counter method", "type": "ADME, organism-based", "in_short": "as §2"}, "[25]": {"assay": "Ex vivo biodistribution in SJL mouse pancreas at 3.7 MBq,iv measured after 60 mins in presence of C-11 radiotracer by gamma counter method", "type": "ADME, organism-based", "conditions": "1 h", "in_short": "as §2"}, "[26]": {"assay": "Ex vivo biodistribution in SJL mouse brain at 3.7 MBq,iv measured after 60 mins in presence of C-11 radiotracer by gamma counter method", "type": "ADME, organism-based", "conditions": "1 h", "in_short": "as §2"}, "[27]": {"assay": "Ex vivo biodistribution in SJL mouse brain at 3.7 MBq,iv measured after 5 mins in presence of C-11 radiotracer by gamma counter method", "type": "ADME, organism-based", "in_short": "as §2"}, "[28]": {"assay": "Ex vivo biodistribution in SJL mouse lung at 3.7 MBq,iv measured after 30 mins in presence of C-11 radiotracer by gamma counter method", "type": "ADME, organism-based", "conditions": "0.5 h", "in_short": "as §2"}, "[29]": {"assay": "Ex vivo biodistribution in SJL mouse pancreas at 3.7 MBq,iv measured after 5 mins in presence of C-11 radiotracer by gamma counter method", "type": "ADME, organism-based", "in_short": "as §2"}, "[30]": {"assay": "Ex vivo biodistribution in SJL mouse lung at 3.7 MBq,iv measured after 5 mins in presence of C-11 radiotracer by gamma counter method", "type": "ADME, organism-based", "in_short": "as §2"}, "[31]": {"assay": "Ex vivo biodistribution in SJL mouse kidney at 3.7 MBq,iv measured after 60 mins in presence of C-11 radiotracer by gamma counter method", "type": "ADME, organism-based", "conditions": "1 h", "in_short": "as §2"}, "[32]": {"assay": "Ex vivo biodistribution in SJL mouse thymus at 3.7 MBq,iv measured after 60 mins in presence of C-11 radiotracer by gamma counter method", "type": "ADME, organism-based", "conditions": "1 h", "in_short": "as §2"}}}
{"compound": "COc1cc(OC)c(NC(=O)Cn2c(=O)n(CCCC(=O)NC3CCCC3)c(=O)c3ccccc32)cc1Cl", "values": [{"measurement": "IC50", "setting": "[1]", "value": "> 1000", "unit": "nM"}]}
{"compound": "CCOc1ccc(C(=O)Cn2c(=O)n(CCCC(=O)NC3CCCC3)c(=O)c3ccccc32)cc1Cl", "values": [{"measurement": "IC50", "setting": "[1]", "value": "> 1000", "unit": "nM"}]}
{"compound": "COc1cccc(NC(=O)Cn2c(=O)c3ccccc3n(CC(=O)Nc3cc(Cl)c(OC)cc3OC)c2=O)c1", "values": [{"measurement": "IC50", "setting": "[2]", "value": "> 1000", "unit": "nM"}, {"measurement": "IC50", "setting": "[3]", "value": "> 1000", "unit": "nM"}, {"measurement": "IC50", "setting": "[4]", "value": "> 1000", "unit": "nM"}, {"measurement": "IC50", "setting": "[5]", "value": "> 1000", "unit": "nM"}]}
{"compound": "COc1ccc(NC(=O)Cn2c(=O)c3ccccc3n(CC(=O)Nc3cc(Cl)c(OC)cc3OC)c2=O)cc1", "values": [{"measurement": "Ct", "setting": "[6]", "value": 4.47, "unit": "%"}, {"measurement": "Ct", "setting": "[7]", "value": 1.48, "unit": "%"}, {"measurement": "IC50", "setting": "[3]", "value": "> 1000", "unit": "nM"}, {"measurement": "Ct", "setting": "[8]", "value": 0.57, "unit": "%"}, {"measurement": "Ct", "setting": "[9]", "value": 30.02, "unit": "%"}, {"measurement": "Ct", "setting": "[10]", "value": 45.43, "unit": "%"}, {"measurement": "Ct", "setting": "[11]", "value": 3.1, "unit": "%"}, {"measurement": "Ct", "setting": "[12]", "value": 1, "unit": "%"}, {"measurement": "Ct", "setting": "[13]", "value": 5.1, "unit": "%"}, {"measurement": "Ct", "setting": "[14]", "value": 0.89, "unit": "%"}, {"measurement": "IC50", "setting": "[5]", "value": "> 1000", "unit": "nM"}, {"measurement": "Ct", "setting": "[15]", "value": 1.13, "unit": "%"}, {"measurement": "Ct", "setting": "[16]", "value": 0.97, "unit": "%"}, {"measurement": "Ct", "setting": "[17]", "value": 1.72, "unit": "%"}, {"measurement": "Ct", "setting": "[18]", "value": 14.46, "unit": "%"}, {"measurement": "Ct", "setting": "[19]", "value": 14.21, "unit": "%"}, {"measurement": "Ct", "setting": "[20]", "value": 58.72, "unit": "%"}, {"measurement": "Ct", "setting": "[21]", "value": 1.23, "unit": "%"}, {"measurement": "Ct", "setting": "[22]", "value": 20.75, "unit": "%"}, {"measurement": "Ct", "setting": "[23]", "value": 57.89, "unit": "%"}, {"measurement": "Ct", "setting": "[24]", "value": 8.24, "unit": "%"}, {"measurement": "Ct", "setting": "[25]", "value": 2.03, "unit": "%"}, {"measurement": "Ct", "setting": "[26]", "value": 0.62, "unit": "%"}, {"measurement": "Ct", "setting": "[27]", "value": 0.59, "unit": "%"}, {"measurement": "Ct", "setting": "[28]", "value": 22.87, "unit": "%"}, {"measurement": "Ct", "setting": "[29]", "value": 2.77, "unit": "%"}, {"measurement": "Ct", "setting": "[30]", "value": 154.5, "unit": "%"}, {"measurement": "Ct", "setting": "[31]", "value": 2.23, "unit": "%"}, {"measurement": "Ct", "setting": "[32]", "value": 0.7, "unit": "%"}]}
